From PubChem BioAssay
Phagocyt inh: macrophage phagocytosis inhibition; 110,000 tested, 0.07% active; inhibition, % at 5 µM; J774A.1 macrophage IgG-bead phagocytosis, imaging;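 active means inhibition above the mean of the plate negative controls plus 5 SD, cut at about 13% in these data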;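 further: phagocytic index as fraction of beads internalized from green versus red external bead signal; plate controls were DMSO negative control for no effect and cytochalasin-D positive control for full effect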
PTK2B oligo ant: antagonists of human Pyk2 oligomerization; z-score (the deposit names both 25 µM and 10 µM); Q14289; 99,000 tested, 0.83% active; Q293 cells, Pyk2 FERM NanoBiT luminescence; stronger effect = lower value; AID 1347419;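 active means Z-score of -3 or lower, scaled per plate to the spread of control and sample wells; inactive means z-score above -3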;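 further: negative z-score means lost luminescence so less FERM oligomerization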
Target sequence (Q14289 whole entry, looked up): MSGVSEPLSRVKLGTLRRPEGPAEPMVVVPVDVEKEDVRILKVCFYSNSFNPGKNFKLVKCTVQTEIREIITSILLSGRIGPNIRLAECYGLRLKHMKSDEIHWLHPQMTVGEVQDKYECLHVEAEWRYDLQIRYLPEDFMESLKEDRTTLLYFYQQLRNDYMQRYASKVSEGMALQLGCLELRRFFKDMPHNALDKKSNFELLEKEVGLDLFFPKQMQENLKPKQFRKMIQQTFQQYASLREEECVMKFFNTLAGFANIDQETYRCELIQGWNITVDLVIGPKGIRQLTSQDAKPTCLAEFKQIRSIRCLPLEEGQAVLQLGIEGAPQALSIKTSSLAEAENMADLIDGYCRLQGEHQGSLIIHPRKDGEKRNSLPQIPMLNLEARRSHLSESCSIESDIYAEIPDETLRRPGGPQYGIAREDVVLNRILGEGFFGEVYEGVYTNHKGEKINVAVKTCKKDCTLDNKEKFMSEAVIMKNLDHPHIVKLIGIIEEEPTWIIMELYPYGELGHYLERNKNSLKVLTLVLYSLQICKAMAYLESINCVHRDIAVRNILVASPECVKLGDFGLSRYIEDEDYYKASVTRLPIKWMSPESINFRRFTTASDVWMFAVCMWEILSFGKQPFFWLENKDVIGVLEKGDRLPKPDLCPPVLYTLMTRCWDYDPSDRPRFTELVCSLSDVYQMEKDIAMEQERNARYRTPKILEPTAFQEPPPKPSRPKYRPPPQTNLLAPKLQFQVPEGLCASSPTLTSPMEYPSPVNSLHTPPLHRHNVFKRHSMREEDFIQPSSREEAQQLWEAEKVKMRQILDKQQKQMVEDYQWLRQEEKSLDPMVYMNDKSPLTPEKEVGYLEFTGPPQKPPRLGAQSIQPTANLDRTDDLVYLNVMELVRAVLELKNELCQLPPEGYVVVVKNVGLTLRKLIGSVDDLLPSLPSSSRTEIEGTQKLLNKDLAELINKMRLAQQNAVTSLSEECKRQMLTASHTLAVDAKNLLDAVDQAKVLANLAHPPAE
Cav32 inh: blocks human Cav3.2 T-type calcium channel; O95180; B-score at 10 µM; Cav3.2-expressing cells, Fluo-4 calcium fluorescence FDSS; stronger effect = lower value; 100,000 tested, 4% active;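 active means single-dose well whose peak fluorescence ratio is a statistical outlier from its plate by either plate-standardised score or position-corrected B-score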
Measles CPE: protection of cells from measles virus. 140,000 tested, 1.5% active. protection (pct of control), % at 4 µM. Measles virus-infected cells, CPE protection, absorbance; in the data active means protection mostly above about 24%, no sharp cut-off; inactive means mostly below about 26%
hDAT+cocaine: modulates human dopamine transporter uptake under cocaine. Q01959. LLC-PK1 hDAT cells, [14C]-dopamine uptake with cocaine IC80; actives deviate in either direction. B-score at 10 µM. 110,000 tested, 1.3% active;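 active means Z score or B-score, a plate-position-corrected score, falls beyond the plate's 99.7% confidence bounds, in either direction; inactive means both scores lie inside the 99.7% bounds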;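 further: scored against the spread of the other compound wells on the same plate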
HIV Rev-RRE inh: HIV Rev-RRE protein-RNA interaction inhibition; Rev peptide-RRE RNA binding, FRET; inhibition, % at 8 µM; 97,000 tested, 0.79% active;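 active means inhibition above the screen-wide mean plus 3 SD, cut at about 35% in these data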;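 further: 0% = median DMSO wells and 100% = median Neomycin B control wells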
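Test system: Cy5-tagged RRE RNA duplex with fluorescein-tagged Rev peptide; Probe or stimulus: labelled Rev peptide; Schedule: 5 min preincubation and 15 min binding, 25 °C; Signal: FRET fluorescence readout; Evaluation: % inhibition from 671/540 nm acceptor-to-donor ratio, scaled between controls; Control set: DMSO and neomycin B.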
* marks the source's active call; other numbers are inactive results; . = no result given; [ ] = dose if it differs, or a comment. Shown are actives, neighbours in structure and some others; about 5.9% of the full set was active somewhere.

SMILES | Phagocyt inh | PTK2B oligo ant | Cav32 inh | Measles CPE | hDAT+cocaine | HIV Rev-RRE inh
O=C(c1ccco1)N1CCN(c2ccc(Cl)c(Cl)c2)CC1 | . | -0.99 | -4.1* | . | 0.67 | 8
COc1cccc(NC(=O)CN2C(=O)COc3ccc(Cl)cc32)c1 | 0 | . | -5.4* | 29 | 0.4 | 4
C/C=C(\C)C(=O)Nc1cccc(C2=NOC3(C2)C[C@H](C(N)=O)N(C(=O)CC#N)C3)c1 (some centres not stated) | . | . | 0.1 | . | 0.2 | .
Cc1cccc(-n2c(C)cc(/C=N/NC(=O)c3ccc(CN4CCOCC4)cc3)c2C)c1 | 0 | -0.54 | -0.28 | 7 | -0.8 | 4
CC(=O)Nc1ccc(S(=O)(=O)c2ccc(N)cc2)cc1 | . | . | 0.53 | 8 | 2* | 9
CC(C)(C)CC(C)(C)NC(=S)NC1CCN(Cc2ccccc2)CC1 | 3 | 1.1 | . | 16 | . | .
CCc1ccc(-c2nc(CSCC(=O)N3CCN(c4ccccn4)CC3)c(C)o2)cc1 | . | -1.2 | -6.8* | 1 | -0.22 | -3
COC(=O)c1cc(=O)n(CCc2ccccc2F)c(=Nc2ccc(F)c(Cl)c2)s1 | 0 | . | -3.5* | 6 | 1.7 | 21
O=C(/C=C/c1ccco1)NC(=S)NNC(=O)c1ccco1 | . | -0.03 | -2.6 | 13 | -0.53 | 2
CCOC(=O)CSc1nnc(Cc2ccccc2)n1-c1ccc(C)cc1 | . | -0.54 | -2.8 | 8 | 0.13 | 3
O=c1/c(=C\c2ccc(O)cc2)sc2n1C(c1ccccc1)C(c1ccccc1)=NN=2 (configuration not stated) | . | -2 | -3 | 21 | 0.81 | 41*
CCCCc1nc2ccccc2c(=O)n1NC(=O)c1c(O)c2c(n(CC(C)C)c1=O)CCCC2 | 0 | -0.58 | -9.9* | 12 | 1.5 | .
Cc1cccc(C(=O)Nc2ccccc2C(=O)OCc2c(C)noc2C)c1 | . | -1.3 | -2 | 90* | 0.092 | 11
CCOC(=O)c1c(C)c(C(=O)N2CCc3ccccc3C2)c(C)n1CC | -2 | 0.22 | -1.7 | 14 | 2.5* | 8
CCC(=O)Nc1cccc2c1C(=O)N(C)C2=O | . | 1.7 | 0.28 | 4 | -0.65 | 4
CCCCCCNc1nc(NCc2ccco2)nc(OCC)n1 | . | 0.11 | -7.2* | 3 | -0.11 | 5
O=C(Nc1ccc(Cl)cc1)Nc1cccnc1 | 1 | 0.05 | 0.15 | 8 | -2.3* | 4
CCOC(=O)CN1C(=O)C(O)(CC(=O)c2cccc(OC)c2)c2ccccc21 (configuration not stated) | 0 | 1.5 | 0.037 | 23 | 0.3 | -2
COc1cc(-c2nc3n(n2)C(c2cccc(OC)c2OC)C2=C(CCCC2=O)N3)cc(OC)c1OC (configuration not stated) | . | -1.3 | 1.7 | 27 | 2.7* | -3
COc1ccc(COc2ccccc2C(=O)NCc2ccccc2)cc1F | -13 | . | . | 8 | . | .
Cc1cc(C(=O)OCc2nnc(-c3ccccc3)o2)c(C)n1-c1ccccc1 | -1 | 1.9 | -3 | 30 | 1.4 | .
COc1cccc(-c2nc(CS(=O)(=O)CC(=O)N3CCN(C)CC3)c(C)o2)c1 | . | . | -0.0088 | 4 | 0.33 | 0
O=C1NC2(CCc3ccccc3C2)C(=O)N1CCOc1cccc(Cl)c1 (configuration not stated) | -2 | . | . | 23* | . | .
O=C(Nc1cccc(-c2nnn(CC(=O)N3CCc4ccccc4C3)n2)c1)C1CCC1 | . | -0.6 | -4.4* | 10 | 1.1 | 9
CCOC(=O)c1c(C)nc2c(c1-c1ccc(Cl)cc1)C(=O)CC(C)(C)C2 | -15 | . | . | 26 | . | .
SMILES | Phagocyt inh | PTK2B oligo ant | Cav32 inh | Measles CPE | hDAT+cocaine | HIV Rev-RRE inh
Cc1ccc(-c2nc(CSCC(=O)N3CCN(C(=O)c4ccco4)CC3)c(C)o2)cc1 | 0 | . | 0.81 | 4 | -0.29 | 0
COC(=O)c1sc(N)c(C(=O)OC)c1COC(=O)CNS(=O)(=O)c1ccc(C)c(C)c1 | -3 | . | . | 8 | . | .
Cc1ccc(SCCC(=O)Nc2ccc(Br)c(C)c2)cc1 | -4 | . | . | 5 | . | .
CN1C(=O)c2cccc(NC(=O)C3CCCCC3)c2C1=O | 0 | . | -0.035 | 18 | 0.36 | 4
CCc1cc(C(c2ccc(F)cc2)N2CCOCC2)c(NC(=O)c2ccccc2)s1 (configuration not stated) | . | 1.2 | -1 | 5 | 0.089 | 0
O=C(/C=C/c1ccccc1)NC(NC(=S)Nc1cccc(Cl)c1)C(Cl)(Cl)Cl (configuration not stated) | -2 | -2.1 | -1.6 | 19 | -7.3* | 13
CCO[C@H]1OC(C(=O)N2CCN(Cc3ccc4c(c3)OCO4)CC2)=C[C@@H](c2ccccc2)[C@@H]1CCCO | . | . | 0.11 | . | 0.87 | .
N#Cc1ccc(-c2ccc(OCC(=O)NCC(=O)Nc3ccc(F)c(F)c3F)cc2)cc1 | -2 | . | . | 5 | . | .
COc1ccc(-c2cc3nc(C)cc(N)n3n2)cc1 | . | 0.31 | -2 | 12 | -8.4* | 3
CCCC(=O)N(Cc1cc2cc(C)ccc2[nH]c1=O)c1ccccc1OC | 0 | -2.3 | -1.7 | 16 | 1.1 | 2
Cc1nc(CS(=O)(=O)c2ccccc2)cc(Sc2ccc(Cl)cc2Cl)n1 | 0 | -0.4 | -5.7* | 7 | -0.61 | 12
O=C(Nc1ccc(N2CCCC2)c(Cl)c1)c1cccnc1 | . | -0.1 | 0.15 | 3 | 0.12 | 9
Cc1cccc(OCC(=O)NC(C)C(=O)N/N=C/c2c(OCc3ccccc3)ccc3ccccc23)c1 (configuration not stated) | 2 | 0.19 | -6.8* | 3 | 0.18 | 10
CS(=O)(=O)N(CC(=O)NCCSCc1c(F)cccc1Cl)c1ccc2c(c1)OCO2 | 3 | 0.95 | -6.5* | 4 | 1.1 | -1
CCC(=O)Oc1ccc2ccccc2c1CNC(=O)c1ccccc1 | -5 | . | . | . | . | .
O=C(/C=C/c1cccc([N+](=O)[O-])c1)NCCSCc1cccc(Cl)c1 | -8 | . | . | 6 | . | .
Cc1ccc(S(=O)(=O)Nc2ccccc2-c2ccccc2)cc1 | . | 0.07 | -5.8* | 2 | 0.011 | 8
CC(C)(C)c1ccc(C(=O)NCC(=O)OCC(=O)c2ccc3c(c2)-c2ccccc2C3)cc1 | -8 | . | . | 8 | . | .
Cc1cccc(NS(=O)(=O)c2ccc(C)c(C(=O)OCC(=O)Nc3cc(C)on3)c2)c1 | 2 | -3.8* | -4.1 | 28 | -0.2 | 17
CCOC(=O)C1=C(c2ccccc2)N=c2s/c(=C\c3cccc(O)c3)c(=O)n2C1c1cccs1 (configuration not stated) | . | 0.08 | . | 30 | . | 9
Cc1ccnc(NC(=O)c2cccc(NS(=O)(=O)c3ccccc3C)c2)c1 | -1 | 0.92 | -2.4 | 21 | 0.47* | 6
Cc1cc(=O)oc(C)c1C(=O)NCC(C)NC(=O)c1c(C)cc(=O)oc1C (configuration not stated) | 0 | 0.06 | 0.0063 | 4 | 3.2* | 3
CCOc1ccc(NS(=O)(=O)c2cc(OCC(N)=O)c(C)cc2Cl)cc1 | -3 | . | . | 5 | . | .
COc1ccc(NC(=O)c2ccccc2O)c(OC)c1 | 0 | -0.6 | -0.63 | 23 | 0.17 | 4
CC(c1ccco1)N(C(=O)CSc1ccc(Br)cc1)c1ccccn1 (configuration not stated) | 1 | -0.25 | -4.5* | 5 | -0.055 | 8
N#Cc1c(-c2ccccc2)ccn(Cc2ccc(Cl)cc2)c1=O | . | -2.3 | -0.65 | 16 | 0.72 | 12
